Key:
[1] = tested on: Plasmodium falciparum K1 strain (CQ-resistant); assay: P. falciparum in vitro parasite growth inhibition; assay type: cell-based; settings: for RI (K1/3D7) Resistance Index: ratio of K1 and 3D7 IC50
Procedure, shortened: (§1)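 Asynchronous culture (65–75% rings, 0.5% parasitemia, 2.5% hematocrit) in RPMI 1640/0.5% Albumax II/5 µM hypoxanthine. Triplicate 3-fold dilutions, 10.0–0.0412 µg/mL, DMSO ≤0.01% final. 37 °C, 5% CO2, 24 h, then [3H]hypoxanthine 0.2 µCi/well for a further 24 h. Plates frozen, harvested, scintillation-counted. IC50 curve-fitted, mean of independent experiments. SI = KB IC50 (72 h, Alamar Blue)/parasite IC50. RI from K1 and 3D7 IC50s.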

[2] = tested on: Plasmodium falciparum 3D7 strain (CQ-sensitive); assay: P. falciparum in vitro parasite growth inhibition; assay type: cell-based
Procedure, shortened: as §1

SMILES: CCN(CC)CCCC(C)Nc1ccnc2cc(Cl)ccc12 (stereo not drawn) [CQ, Chloroquine diphosphate]
- SI K1 Selectivity Index ([1]; (KB IC50)/(K1 IC50)): 161
- IC50 ([1]; Plasmodium falciparum, K1, read-out: K1 IC50): 682 nM
- RI (K1/3D7) Resistance Index [1]: 50.52
- RI (K1/3D7) Resistance Index ([1]; listed as chloroquine): 50
- SI 3D7 Selectivity Index ([2]; (KB IC50)/(3D7 IC50)): 8150
- IC50 ([2]; Plasmodium falciparum, 3D7, read-out: 3D7 IC50): 13.5 nM
